Sampled rows, rich in hits. Any-hit rate of the full collection: about 2.9%.
FAS TE block – inhibitors of human fatty acid synthase thioesterase domain | recombinant FAS-TE, OMFH fluorogenic substrate, fluorescence endpoint | AID 602261 | hit rate 0.67% among 360,000 | inhibition, % at 15 µM;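 active = compounds whose normalised, plate-corrected inhibition of enzyme fluorescence in the single-dose primary screen is 50% or more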
Arr AP2 block – inhibitors of human beta-arrestin and AP2 interaction | inhibition, % at 10 µM | FITC-arrestin peptide / GST-AP2 beads, flow cytometry; AP2 beta2 appendage carries R879A mutation | hit rate 0.31% among 340,000;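 active = inhibition above a set limit, near 3 SD of compounds lacking own fluorescence, cut at about 54% in these data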
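System: GST-AP2 R879A glutathione beads. Medium: PBS with 0.05% Tween 20 and 0.1% BSA. Also added: FITC-arrestin peptide, 50 nM. Incubation: 12 min plus 1 h, RT. Measured by: high-throughput flow cytometry of beads, ex 488, em 535 nm. Evaluation: percent drop in bead-associated FITC signal.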
NRP1-CendR mod – modulators of CendR peptide binding to human neuropilin-1. inhibition, % at 25 µM. hit rate 0.85% among 360,000. O14786. FAM-RPARPAR peptide binding to NRP-1, fluorescence polarization;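 active = inhibition or corrected inhibition above about 18%, plus a signal ratio from 0.5 to 1.5, limit read from the data, passing the limit was not always enough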
CaV13 ICDI inh – Disruptors of the CACNA1D IQ motif to Ca2+-dependent inactivation inhibitor domain association, primary screening, Förster resonance energy transfer in intact living … | HEK cells, CFP/YFP FRET ICDI-IQ, plate reader, 10 min; percent FRET-ratio fall versus neutral wells | inhibition, % at 12.3 µM | hit rate 0.098% among 340,000 | AID 743397;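 active = mean replicate inhibition of at least 30% and at least 1% of replicates passing that level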
ADAM10 inh – inhibits human ADAM10. recombinant ADAM10, EDANS/DABCYL FRET peptide cleavage, 3 h. inhibition, % at 7 µM. hit rate 0.62% among 370,000. AID 720582;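 active = inhibition above a per-campaign cutoff equal to the mean of compounds falling between control-based bounds plus 3 SD, cut at about 20% in these data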
Target sequence (O14672 214-748 limits assumed): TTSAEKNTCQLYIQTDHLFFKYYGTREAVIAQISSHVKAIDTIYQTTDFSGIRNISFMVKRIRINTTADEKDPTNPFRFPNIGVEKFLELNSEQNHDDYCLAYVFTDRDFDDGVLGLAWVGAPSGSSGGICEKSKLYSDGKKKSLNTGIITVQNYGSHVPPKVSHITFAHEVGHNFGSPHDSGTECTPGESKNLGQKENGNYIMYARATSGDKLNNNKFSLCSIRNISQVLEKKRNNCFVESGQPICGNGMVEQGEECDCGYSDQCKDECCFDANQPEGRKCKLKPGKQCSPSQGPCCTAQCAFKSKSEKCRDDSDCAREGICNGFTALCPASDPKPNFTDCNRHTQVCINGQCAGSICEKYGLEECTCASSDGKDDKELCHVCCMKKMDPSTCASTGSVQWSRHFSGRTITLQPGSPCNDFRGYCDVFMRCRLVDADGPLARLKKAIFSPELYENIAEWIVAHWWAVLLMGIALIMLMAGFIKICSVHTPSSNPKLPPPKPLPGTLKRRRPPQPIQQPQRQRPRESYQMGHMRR
ADAM17 inh – inhibitors of human ADAM17. P78536. inhibition, % at 6.95 µM. hit rate 0.83% among 370,000. recombinant ADAM17, EDANS/DABCYL FRET peptide cleavage. AID 720648;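 active = inhibition above the mean of compounds lying between control limits plus 3 SD, set per campaign, cut at about 8.5% in these data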
Hits are given with their value; 0 = inactive; - = no result shown; + = active, no number.

SMILES	FAS TE block	Arr AP2 block	NRP1-CendR mod	CaV13 ICDI inh	ADAM10 inh	ADAM17 inh
CCC1C2Cc3ccc(O)cc3C1(CC)CCN2C (configuration not stated)	0	0	32	0	0	0
COc1ccc(C(=O)C(C)(C)NO)cc1	0	0	29.1	-	0	0
CC(=O)C1C(=O)NC23CCCCC2C1c1ccccc1O3 (configuration not stated)	0	0	0	0	0	0
CCOC(=O)C1(CCc2ccccc2)CCN(Cc2ccc3c(c2)OCCO3)CC1	0	0	0	0	0	0
N#CCC[C@@H]1CC[C@]2(CCCN(Cc3ccncc3)C2)O1	-	-	-	-	0	0
COC(=O)C1=C(c2ccc(OC(F)(F)F)cc2)C[C@@H]2CC[C@H]1N2C(=O)N1CCC(C)CC1	0	0	29	0	0	0
CN1CN(c2ccccc2)C2(CCN(CCCSc3ccccc3NC(=O)/C=C/c3ccccc3)CC2)C1=O	0	0	0	0	0	14
CCN(CC)C(=O)c1ccc2c(c1)C1C=CCC1C(C(=O)O)N2 (configuration not stated)	0	0	45	0	0	0
CC12CC(c3ccccc3O1)C(C(=O)OCc1ccccc1)C(=O)N2 (configuration not stated)	0	0	0	99	0	0
Cc1ccc(OC(=O)N(C)C[C@@H]2OCc3ccccc3-c3c(n(C)c4ccccc34)C(=O)N([C@H](C)CO)C[C@H]2C)cc1	-	-	-	0	0	0
O=c1[nH]c(=O)n(CCC2=CCCCC2)c(O)c1C=NC1CCN(Cc2ccccc2)CC1	0	0	0	-	0	8.9
O=C1c2cccc(N3CCNCC3)c2C2CCCCN12 (configuration not stated)	0	-	21	0	0	0
Nc1ccc2ccc3cccc[n+]3c2c1	0	0	0	+	0	0
C[n+]1c(-c2ccccc2)c2cc(N)ccc2c2ccc(N)cc21	0	0	56	0	0	0
C=C(C)[C@@]12OC3(c4ccccc4)O[C@@H]1C1[C@@H]4O[C@]4(CO)[C@@H](O)[C@]4(O)C(=O)C(C)=C[C@H]4[C@@]1(O3)[C@H](C)[C@H]2OC(=O)/C=C/C=C/c1ccccc1 (some centres not stated)	57	0	0	-	-	-
CC1(C)CN=C(Nc2ccc(F)c(F)c2)S1	0	0	0	0	0	0
Fc1ccc(CNCCc2ccc3c(c2)OCO3)cc1	0	0	0	0	0	0
O=[N+]([O-])c1cc2c(cc1CNCCc1ccc3c(c1)OCO3)OCO2	0	0	37	0	0	0
C[C@H]1CN([C@@H](C)CO)C(=O)CCCn2cc(nn2)CO[C@@H]1CN(C)C(=O)Oc1cccc2ccccc12	-	-	-	0	0	0
CC(=O)NCC1=C(c2ccc(S(C)(=O)=O)cc2)C[C@@H]2CC[C@H]1N2CCOc1ccccc1	-	-	-	0	0	0
COC(=O)C1=C(c2ccc(F)cc2F)C[C@@H]2CC[C@H]1N2C(=O)NCc1ccc(F)cc1	0	0	0	0	76	0
CC(C)(C)n1nnnc1C(c1ccnc2ccccc12)N1CCC2(CC1)C(=O)NCN2c1ccccc1 (configuration not stated)	0	-	36.4	0	0	0
COC(=O)C1=C(c2ccc(F)cc2F)C[C@@H]2CC[C@H]1N2C(=O)N1CCOCC1	0	0	0	0	0	0
CC(=O)N(C)CC#CCN1CCC(O)CC1	0	0	37.4	0	0	0
COC(=O)C1=C(c2ccc(F)cc2OCc2ccccc2)C[C@@H]2CC[C@H]1N2C(=O)NCCO	0	0	0	-	-	-
SMILES	FAS TE block	Arr AP2 block	NRP1-CendR mod	CaV13 ICDI inh	ADAM10 inh	ADAM17 inh
CC[C@]12CCN(CC3(O)CC3)[C@H](Cc3ccc(O)cc31)C2(C)C	-	-	-	-	0	0
COC(=O)C1=C(c2ccccc2)C[C@@H]2CC[C@H]1N2C(=O)NCc1ccc(F)cc1	0	0	0	0	0	0
CCOC(=O)c1ccccc1C(=O)OCC	0	0	44	0	0	0
Cn1cc(P(=S)(c2ccccc2)c2ccccc2)c2ccccc21	-	-	-	-	0	0
COC(=O)C1=C(c2cccc(C#N)c2)C[C@@H]2CC[C@H]1N2C(=O)NCCc1ccccc1	0	0	26	0	0	0
COc1ccc(OC)c(C(O)C(C)N)c1 (configuration not stated)	0	0	19	0	0	0
c1ccc(Cn2nnnc2C2CN=C(c3ccccc3)c3ccccc3N2)cc1 (configuration not stated)	-	-	-	-	0	0
C=CCn1c(O)c(C=NC2CCN(Cc3ccccc3)CC2)c(=O)[nH]c1=O	0	0	0	0	0	0
COC(=O)C1=C(c2ccc(F)cc2F)C[C@@H]2CC[C@H]1N2C(=O)N1CCCCC1	0	0	22	0	0	0
Cc1cc(O)c2c(c1)C(=O)[C@@]13C(=C2O)C(=O)[C@H]2C(O)[C@@H]1[C@H]1C(O)[C@@H]3C(=O)C3=C(O)c4c(O)cc(C)cc4C(=O)[C@@]312 (some centres not stated)	-	-	-	-	0	0
CC1(C(=O)O)CCCC2(C)c3cc(O)ccc3CCC12 (configuration not stated)	0	0	34	0	0	0
O=S(=O)(NC1CCCC1)OCC(Cl)(Cl)Cl	0	0	0	0	0	0
COC(=O)C1=C(c2ccc(F)cc2OCc2ccccc2)C[C@@H]2CC[C@H]1N2C(=O)NCc1ccc2c(c1)OCO2	0	0	0	0	22	0
COC(=O)C1=C(c2cccc(C#N)c2)C[C@@H]2CC[C@H]1N2C(=O)NCC1CC1	0	0	0	0	0	0
CC1(C)CN=C(Nc2ccc(F)c(Cl)c2)S1	0	0	27	0	0	0
CC(C)(C)n1nnnc1C1CN=C(c2ccccc2)c2ccccc2N1 (configuration not stated)	-	-	-	-	0	0
CN(C)C(CNC(=O)Cc1c(Cl)cccc1Cl)c1ccccc1 (configuration not stated)	0	0	26.4	0	0	0
CN1CCc2cc3c(c4c2C1Cc1ccccc1-4)OCO3 (configuration not stated)	0	0	51	0	0	0
COC(=O)C1=C(c2cc3ccccc3s2)C[C@@H]2CC[C@H]1N2C	0	0	22.0	0	0	0
Cc1cc(CN(C)C)c(OC(=O)N(C)C)cc1C	0	0	0	0	0	0
COC(=O)C1=C(c2ccc(C(C)=O)cc2)C[C@@H]2CC[C@H]1N2C(=O)N1CCC(O)CC1	0	0	29	0	0	0
COc1ccc(OC(=O)N(C)C)c(CN(C)C)c1	0	0	27	-	0	0
CN(C)c1ccc(N=Cc2c(O)n(CCC3=CCCCC3)c(=O)[nH]c2=O)cc1	0	0	61.0	-	-	-

Compound activity (PubChem)
